This is a sample that favours compounds with a hit; in the whole collection about 3% have one here.
5HT1a ag: human 5-HT1a receptor agonists, primary screen, cell-based, CHO, Ga15 NFAT-bla reporter. 5-hydroxytryptamine receptor 1A (Homo sapiens), P08908. 0.56% of 65,000 active. activation, % at 10 µM. AID 567, 2006. CHO 5-HT1a Ga15 NFAT-bla reporter, FRET ratio; 0% basal, 100% maximal reference agonist;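 active = activation above the screen-wide mean activation plus 3 SD, cut at about 19% in these data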
5HT1E antag: 5-HT1E receptor antagonists, primary screen, cell-based, HTS; AID 571, 2007; inhibition, % at 6 µM; CHO 5-HT1E Ga15 NFAT-bla reporter, FRET, antagonist; 5-hydroxytryptamine receptor 1E (Homo sapiens), P28566; 0.99% of 65,000 active;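 active = inhibition above a set limit, the mean inhibition across every tested compound plus 3 SD, cut at about 29% in these data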;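 also: signal is the 460 over 535 nm emission ratio of beta-lactamase substrate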
5-HT1A blocker: human 5-HT1a receptor antagonists, primary screen, cell-based, CHO, Ga15 NFAT-bla reporter. 5-hydroxytryptamine receptor 1A (Homo sapiens), P08908. CHO 5-HT1a Ga15 NFAT-bla reporter, antagonist mode. inhibition, % at 10 µM. 0.68% of 62,000 active;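 active = inhibition above the mean of all tested compounds plus 3 SD, cut at about 43% in these data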;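 also: receptor stimulated by 5-CT agonist at 100 nM near EC80; beta-lactamase reporter measured by ratiometric fluorescence of a cleavable substrate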
5HT1E ag: 5-HT1E receptor agonists, primary screen, cell-based, HTS | CHO 5-HT1E Ga15 NFAT-bla reporter, FRET; 0% DMSO wells, 100% control agonist wells | activation, % at 6 µM | 0.69% of 65,000 active;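 active = activation above a set limit, the screen-wide mean activation plus 3 SD, cut at about 8.5% in these data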
S1P3 agonist: human S1P3 receptor agonists, primary screen, cell-based, primary and confirmation, NFAT-BLA reporter; AID 373, 2006; Sphingosine 1-phosphate receptor 3 (Homo sapiens), Q99500; S1P3 NFAT-BLA reporter cells, agonism, FRET ratio; relative to 1 µM S1P, basal subtracted; activation, % at 4.5 µM; 0.1% of 60,000 active;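 active = activation above the screen-wide mean plus 3 SD, cut at about 4.5% in these data, passing the limit was not always enough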
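Assay system: stable CHO line with human S1P3, Gα16, NFAT-BLA reporter; Detection: FRET β-lactamase substrate fluorescence, excitation 405 nm, 460/535 nm emission ratio, background-subtracted; Read-out: percent activation versus median 1 µM S1P response, basal-subtracted, per plate; Incubation: cells plated overnight, compound 4 h 37 °C, substrate 2 h RT.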
S1P1 ag pot: S1P1 agonists and agonism potentiators, primary screen, cell-based, primary and confirmation screens, CRE-bla reporter | S1P1 CRE-bla cells, forskolin, beta-lactamase FRET, potentiator mode; S1P1 agonist co-added at EC20, 2 nM; 100% = saturating reference agonist, 0% = basal | activation, % at 9.5 µM | 0.57% of 56,000 active | AID 449, 2006;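 active = activation above a cutoff set at the mean activation of all tested compounds plus 3 SD, cut at about 54% in these data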;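 also: forskolin at 4 µM as EC80 and the EC20 agonist is SEW2871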
Target sequence (P21453 whole entry, looked up): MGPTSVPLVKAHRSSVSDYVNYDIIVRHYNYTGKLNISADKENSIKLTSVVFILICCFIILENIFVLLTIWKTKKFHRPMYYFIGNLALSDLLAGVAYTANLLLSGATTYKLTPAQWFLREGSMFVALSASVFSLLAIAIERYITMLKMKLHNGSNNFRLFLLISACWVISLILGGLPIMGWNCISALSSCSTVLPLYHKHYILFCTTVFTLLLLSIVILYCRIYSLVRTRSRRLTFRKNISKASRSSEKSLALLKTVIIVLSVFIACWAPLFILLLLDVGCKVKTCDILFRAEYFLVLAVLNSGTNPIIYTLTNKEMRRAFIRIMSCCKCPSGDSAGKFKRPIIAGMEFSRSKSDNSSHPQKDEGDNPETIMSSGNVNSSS
Hits are given with their value; n = inactive; x = not tested or not shown.

SMILES	5HT1a ag	5HT1E antag	5-HT1A blocker	5HT1E ag	S1P3 agonist	S1P1 ag pot
COc1ccc(Cl)cc1NC(=O)c1ccco1	n	n	n	23	n	n
CCNc1nc(CC)nc2c1oc1ccccc12	n	29	n	n	x	x
CSC1=NCCN1C(=O)c1c(F)cccc1F	n	n	n	n	n	n
CC(=O)c1ccc(NC(=O)N2CCN(c3cccc(Cl)c3)CC2)cc1	n	n	n	n	n	64.7
Cc1ccc2nc(C(F)(F)F)c(C#N)c(N)c2c1	n	35	x	n	n	64
CCC(=O)N1CCc2cc(S(=O)(=O)N3CCN(C(=O)c4ccco4)CC3)ccc21	n	n	n	n	x	x
CN1CCCC(OC(=O)c2cc(Cl)ccc2Cl)C1 (centres undefined)	n	n	n	13	n	n
CC(=O)Nc1cc(OC(C)=O)c2nonc2c1OC(C)=O	n	103	78	n	n	98
COc1ccc(CNC(=O)C(C)NC(=O)c2cc3ccccc3o2)cc1 (centres undefined)	n	n	n	n	n	n
CSc1nc2ccccc2n1CC(=O)Nc1ccc(C)c(C)c1	n	n	n	15	x	x
N=c1c(S(=O)(=O)c2ccc(Cl)cc2)cc2c(=O)n3ccccc3nc2n1CCN1CCOCC1	24	n	n	n	n	n
Cc1[nH]n(C(C)(C)C)c(=O)c1Sc1ccc(Cl)cc1	n	n	n	n	n	n
COc1ccccc1N1CCN(C(=O)CSc2nc(C)c(Cc3ccccc3)c(=O)[nH]2)CC1	n	n	n	20	n	n
O=C(NCCSCc1ccccc1)c1cc(S(=O)(=O)N2CCOCC2)ccc1F	n	n	n	n	n	n
Cc1ccc(CNC(=O)c2cc3c(=O)n4ccccc4nc3n(Cc3ccco3)c2=N)cc1	n	n	x	n	n	n
COc1ccc(N2CCN(c3oc(COc4ccccc4Cl)nc3C#N)CC2)cc1	n	n	50	n	x	x
COc1ccccc1N1CCN(C(=O)CSc2nc(-c3ccccc3)cc(=O)[nH]2)CC1	n	n	n	15	n	n
O=C(CSc1cccc2cccnc12)N1CCCC1	n	42	n	n	n	n
O=S(=O)(NCc1cn2ccsc2n1)c1ccc(Oc2ccccc2)cc1	n	n	n	n	n	84
Cc1cc(C)nc(N2CCN(c3nc(C)nc4c3oc3ccccc34)CC2)n1	n	n	n	n	x	x
O=C(NCN1CCN(c2ccccc2F)CC1)c1ccccc1	n	n	n	10.3	n	n
Cn1c(=O)oc2cc(S(=O)(=O)NC(Cc3ccccc3)C(=O)N3CCCCC3)ccc21 (centres undefined)	n	n	n	n	n	n
O=C(c1c(Cl)nc2sccn12)N(C(=O)c1c(Cl)nc2sccn12)c1ccc(Cl)cn1	n	n	n	n	x	x
CCOC(=O)c1c(C)c(C(=O)NCC2CCCO2)c(C)n1C (centres undefined)	n	n	n	n	n	n
CN1C(=O)Cc2cc(S(=O)(=O)N3CCOCC3)ccc21	n	n	n	n	n	n
SMILES	5HT1a ag	5HT1E antag	5-HT1A blocker	5HT1E ag	S1P3 agonist	S1P1 ag pot
CCOC(=O)c1cnc(-n2nc(C)cc2C)nc1NCc1ccccc1	n	n	47	n	n	n
CCC(=O)Nc1nonc1-c1nc2ccccc2n1Cc1ccc(Cl)c(Cl)c1	n	n	n	n	n	n
c1ccc(-c2nc(-c3ccncc3)no2)cc1	n	n	n	n	n	x
Cc1c(=O)n(OCc2c(F)cccc2F)c2ccccc2[n+]1[O-]	n	n	x	n	n	n
CCc1ccc(CC)c(S(=O)(=O)Nc2ccc(C(=O)O)c(O)c2)c1	n	n	n	n	n	n
COc1ccc(S(=O)(=O)N2CCCCC2)cc1C(C)C	n	n	n	33.9	n	n
COc1cccc(C(=O)OCn2nnc3ccccc3c2=O)c1OC	n	33	n	n	n	n
Cn1c(=O)c2c(ncn2CCN(CCO)Cc2ccccc2)n(C)c1=O	n	n	n	n	n	n
CC(=O)N1CCc2cc(S(=O)(=O)CCC(=O)N3CCN(C(=O)c4ccco4)CC3)ccc21	n	31	n	n	n	n
CCCCn1nnnc1SCC(=O)Nc1ccc2c(c1)OCO2	n	n	n	n	n	n
CCc1nc(SCCO)c2oc3ccccc3c2n1	n	33	n	n	n	n
CC(=O)Oc1ccc2cc(-c3nc4ccccc4n3C)c(=O)oc2c1	89	33	n	21	5.7	n
O=C(Nc1nc2c(s1)CCCC2)c1cc2n(n1)C(C(F)(F)F)CC(C1CC1)N2 (centres undefined)	n	n	n	n	n	107
O=S(=O)(NCc1cn2ccsc2n1)c1cccs1	n	n	n	n	n	n
COc1cccc(CNC(=O)c2nnn(CC(=O)Nc3ccc(C)c(C)c3)c2N)c1	n	n	n	n	x	x
c1ccc(C2(c3ccccc3)OCC(Cn3cncn3)O2)cc1 (centres undefined)	n	n	n	n	n	n
Cc1nn(C)c(C)c1NS(=O)(=O)c1ccccc1	n	n	n	n	n	n
Brc1cccc(-c2nnc(SCc3nc4ccccc4[nH]3)o2)c1	n	28.6	n	n	n	n
CC1(C)CC(=O)C(C=Nc2ccccc2)=C(O)C1	n	n	n	n	n	n
CCCCCC(C(=O)O)C(C)CC(=O)NC1CCCCC1 (centres undefined)	n	n	n	n	n	n
COc1ccccc1N(CC(=O)Nc1cc(C)on1)S(=O)(=O)c1cccs1	n	n	n	n	n	n
CCOC(=O)CN(C(=O)CSc1nnc(-c2cccc(OC)c2)o1)c1ccc(F)cc1	n	n	n	n	n	81.5
COc1cc2c(cc1OC)CN(C(=O)CC1CC3CCC1C3)CC2 (centres undefined)	n	n	n	n	n	n
Cc1ccc2nc3c(cc(C#N)c(=O)n3-c3nccs3)c(=O)n2c1	59	n	n	13	12	n
Cc1ccc(NC(=O)Cn2nnc(C(=O)Nc3ccc(C)c(C)c3)c2N)cc1	n	36	n	n	x	x
COC(=O)c1ccc(CSc2nc3ccccc3c(=O)n2-c2ccc(OC)c(OC)c2)o1	n	31.0	n	n	n	n
N#Cc1nc(COc2ccc(F)cc2)oc1N1CCC(Cc2ccccc2)CC1	n	n	56	n	n	n
